Reference: ChEMBL document CHEMBL5724801, “EUbOPEN Chemogenomics Library - Multiplex” (2024)
Values joined by “and” are separate entries in the source; they are usually repeats but may differ in a detail not shown here. Equal values may be shown once.

Tested on: Fibroblast
Experiment: Multiplex assay against human fibroblast
Type: toxicity, cell-based
Procedure, shortened: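 Values for tubulin, mitochondrial-mass and membrane-permeability phenotypes are per cents of cells with healthy nuclei. These cells were identified by CellPathfinder machine-learning gating of live cells that had been stained at seeding with Hoechst33342, BioTracker Green Microtubule Cytoskeleton Dye, MitoTracker Red and Annexin V Alexa Fluor 680 and imaged on a CQ1 microscope at 37°C and 5% CO2 after compound addition. The gating first set Hoechst high-intensity objects apart from normal cells, then split normal cells into healthy, pyknosed or fragmented nuclei, and pyknosed cells into mitotic or apoptotic.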

[1] = 12 h, 1 µM, compound concentration 1 uM
[2] = 12 h, 10 µM, compound concentration 10 uM
[3] = 24 h, 1 µM, compound concentration 1 uM
[4] = 24 h, 10 µM, compound concentration 10 uM
[5] = 48 h, 1 µM, compound concentration 1 uM
[6] = 48 h, 10 µM, compound concentration 10 uM

CN1[C@@H](CC(=O)c2ccccc2)CCC[C@H]1C[C@H](O)c1ccccc1.Cl [LOBELINE HYDROCHLORIDE]
Population Apoptotic (%) [1]: 11.11% and 18.52%
Population Fragmented Nuclei (%) [1]: 12.29% and 4.19%
Population Healthy Nuclei (%) [1]: 57.54% and 81.68%
Population Hoechst High Intensity Objects (%) [1]: 0%
Population Membrane Permeable-Phenotype (%) [1]: 3.88% and 3.21%
Population Mitochondria Different-Phenotype (%) [1]: 13.59% and 7.05%
Population Mitotic Cells (%) [1]: 88.89% and 81.48%
Population Normal (%) [1]: 100%
Population Pyknosed Nuclei (%) [1]: 30.17% and 14.14%
Population Tubulin-Different-Phenotype (%) [1]: 15.53% and 14.1%
Total Cell Count [1]: 179 and 191
Population Apoptotic (%) [2]: 16.36% and 11.43%
Population Fragmented Nuclei (%) [2]: 9.48% and 12.07%
Population Healthy Nuclei (%) [2]: 64.45% and 72.84%
Population Hoechst High Intensity Objects (%) [2]: 0%
Population Membrane Permeable-Phenotype (%) [2]: 8.09% and 4.73%
Population Mitochondria Different-Phenotype (%) [2]: 25% and 14.79%
Population Mitotic Cells (%) [2]: 83.64% and 88.57%
Population Normal (%) [2]: 100%
Population Pyknosed Nuclei (%) [2]: 26.07% and 15.09%
Population Tubulin-Different-Phenotype (%) [2]: 35.29% and 43.2%
Total Cell Count [2]: 211 and 232
Population Fragmented Nuclei (%) [3]: 8.95% and 0.5%
Population Healthy Nuclei (%) [3]: 64.21% and 85.07%
Population Hoechst High Intensity Objects (%) [3]: 0%
Population Membrane Permeable-Phenotype (%) [3]: 3.28% and 3.51%
Population Mitochondria Different-Phenotype (%) [3]: 11.48% and 7.02%
Population Mitotic Cells (%) [3]: 96.08% and 82.76%
Population Normal (%) [3]: 100%
Population Pyknosed Nuclei (%) [3]: 26.84% and 14.43%
Population Tubulin-Different-Phenotype (%) [3]: 28.69% and 18.13%
Total Cell Count [3]: 190 and 201
Population Fragmented Nuclei (%) [4]: 9.69% and 11.42%
Population Healthy Nuclei (%) [4]: 75.77% and 77.95%
Population Hoechst High Intensity Objects (%) [4]: 0%
Population Membrane Permeable-Phenotype (%) [4]: 2.33% and 2.02%
Population Mitochondria Different-Phenotype (%) [4]: 22.09% and 12.12%
Population Mitotic Cells (%) [4]: 93.94% and 66.67%
Population Normal (%) [4]: 100%
Population Pyknosed Nuclei (%) [4]: 14.54% and 10.63%
Population Tubulin-Different-Phenotype (%) [4]: 43.02% and 41.41%
Total Cell Count [4]: 227 and 254
Population Apoptotic (%) [5]: 23.08% and 23.53%
Population Fragmented Nuclei (%) [5]: 9.22% and 3.83%
Population Healthy Nuclei (%) [5]: 84.47% and 88.04%
Population Hoechst High Intensity Objects (%) [5]: 0%
Population Membrane Permeable-Phenotype (%) [5]: 1.15% and 1.63%
Population Mitochondria Different-Phenotype (%) [5]: 8.62% and 3.26%
Population Mitotic Cells (%) [5]: 76.92% and 76.47%
Population Normal (%) [5]: 100%
Population Pyknosed Nuclei (%) [5]: 6.31% and 8.13%
Population Tubulin-Different-Phenotype (%) [5]: 9.2% and 7.07%
Total Cell Count [5]: 206 and 209
Population Apoptotic (%) [6]: 30.77% and 35.71%
Population Fragmented Nuclei (%) [6]: 10.79% and 10.97%
Population Healthy Nuclei (%) [6]: 83.82% and 83.12%
Population Hoechst High Intensity Objects (%) [6]: 0%
Population Membrane Permeable-Phenotype (%) [6]: 1.98% and 6.09%
Population Mitochondria Different-Phenotype (%) [6]: 11.39% and 5.58%
Population Mitotic Cells (%) [6]: 69.23% and 64.29%
Population Normal (%) [6]: 100%
Population Pyknosed Nuclei (%) [6]: 5.39% and 5.91%
Population Tubulin-Different-Phenotype (%) [6]: 12.38% and 25.89%
Total Cell Count [6]: 241 and 237
